{"source": "ChEMBL document CHEMBL4261634", "about": "“Design and optimization of 2,3-dihydrobenzo[b][1,4]dioxine propanoic acids as novel GPR40 agonists with improved pharmacokinetic and safety profiles” (Bioorg Med Chem, 2018)", "key": {"[1]": {"assay": "Cmax in Sprague-Dawley rat at 3 mg/kg, po by LC-ESI-MS analysis", "format": "ADME, organism-based", "parameters": "dose 3 mg/kg, route oral", "conditions": "in vivo", "in_short": "(§1)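 SD rats dosed orally (3 or 10 mg/kg) or by intravenous injection (1 mg/kg). Plasma PK parameters derived per route: Cmax, AUC0-t, Tmax, t1/2 and F after oral dosing; CL, AUC0-t, MRT, t1/2 and Vdss after iv dosing. Mean ± SD from three independent experiments (n = 3).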"}, "[2]": {"molecular_target": "Voltage-gated inwardly rectifying potassium channel KCNH2 (Homo sapiens, UniProt Q12809)", "sequence (Q12809 whole entry)": "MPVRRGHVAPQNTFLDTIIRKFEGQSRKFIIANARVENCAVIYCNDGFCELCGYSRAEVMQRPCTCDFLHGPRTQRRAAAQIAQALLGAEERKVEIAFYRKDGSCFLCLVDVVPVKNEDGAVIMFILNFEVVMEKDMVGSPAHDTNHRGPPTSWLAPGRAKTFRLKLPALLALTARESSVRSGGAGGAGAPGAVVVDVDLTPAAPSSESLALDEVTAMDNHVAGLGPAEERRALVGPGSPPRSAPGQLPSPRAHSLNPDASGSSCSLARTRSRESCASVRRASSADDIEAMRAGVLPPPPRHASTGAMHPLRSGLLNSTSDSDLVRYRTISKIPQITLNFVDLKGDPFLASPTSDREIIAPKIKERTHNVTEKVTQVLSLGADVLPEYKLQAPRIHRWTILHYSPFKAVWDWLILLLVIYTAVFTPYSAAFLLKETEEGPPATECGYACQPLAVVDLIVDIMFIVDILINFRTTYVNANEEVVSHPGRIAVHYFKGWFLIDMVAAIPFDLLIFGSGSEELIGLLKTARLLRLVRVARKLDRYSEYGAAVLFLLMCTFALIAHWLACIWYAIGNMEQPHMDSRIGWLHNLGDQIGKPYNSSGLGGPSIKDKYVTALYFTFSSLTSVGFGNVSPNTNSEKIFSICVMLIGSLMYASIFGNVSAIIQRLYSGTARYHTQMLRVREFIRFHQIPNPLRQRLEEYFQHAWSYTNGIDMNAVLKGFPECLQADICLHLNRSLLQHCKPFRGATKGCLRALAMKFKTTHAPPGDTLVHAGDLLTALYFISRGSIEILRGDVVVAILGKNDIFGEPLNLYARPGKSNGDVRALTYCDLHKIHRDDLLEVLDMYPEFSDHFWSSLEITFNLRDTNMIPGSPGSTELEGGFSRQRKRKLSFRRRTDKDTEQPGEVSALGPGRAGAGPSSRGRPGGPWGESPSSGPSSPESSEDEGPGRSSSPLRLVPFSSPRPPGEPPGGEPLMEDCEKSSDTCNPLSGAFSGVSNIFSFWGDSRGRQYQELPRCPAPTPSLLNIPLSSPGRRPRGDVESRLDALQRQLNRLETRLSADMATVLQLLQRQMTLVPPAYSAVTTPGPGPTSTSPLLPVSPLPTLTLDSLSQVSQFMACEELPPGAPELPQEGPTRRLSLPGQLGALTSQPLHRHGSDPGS", "assay": "Inhibition of human ERG by patch-clamp assay", "in_short": "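hERG K+ channel inhibition measured by patch clamp to give IC50.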"}, "[3]": {"system": "Rattus norvegicus", "assay": "Antidiabetic activity in Sprague-Dawley rat assessed as reduction in blood glucose AUC (0 to 120 mins) at 10 to 20 mg/kg, po administered 60 mins prior to glucose challenge by OGTT", "format": "functional, organism-based", "in_short": "(§2)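 OGTT in SD rats: compound given orally 60 min before a 3.0 g/kg glucose challenge. Blood glucose followed over time, and AUC0-60min or AUC0-120min calculated versus vehicle group. Mean ± SD, n = 8.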"}, "[4]": {"molecular_target": "T1, Glucose-dependent insulinotropic receptor (Homo sapiens, UniProt Q8TDV5)", "T1 sequence (Q8TDV5 whole entry)": "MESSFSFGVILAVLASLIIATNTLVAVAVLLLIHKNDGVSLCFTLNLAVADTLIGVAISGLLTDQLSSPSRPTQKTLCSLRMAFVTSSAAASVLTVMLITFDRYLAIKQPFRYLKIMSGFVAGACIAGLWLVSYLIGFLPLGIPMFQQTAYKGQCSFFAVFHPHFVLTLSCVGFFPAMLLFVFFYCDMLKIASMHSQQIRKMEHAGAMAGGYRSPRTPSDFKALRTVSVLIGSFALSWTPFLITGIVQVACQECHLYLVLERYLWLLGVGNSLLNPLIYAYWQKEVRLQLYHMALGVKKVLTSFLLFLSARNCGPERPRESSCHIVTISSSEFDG", "assay": "Agonist activity at GPR119 (unknown origin)", "format": "functional"}, "[5]": {"assay": "AUC (0 to t) in Sprague-Dawley rat at 3 mg/kg, po by LC-ESI-MS analysis", "format": "ADME, organism-based", "conditions": "in vivo", "in_short": "as §1"}, "[6]": {"assay": "AUC (0 to t) in Sprague-Dawley rat at 1 mg/kg, iv by LC-ESI-MS analysis", "format": "ADME, organism-based", "conditions": "in vivo", "in_short": "as §1"}, "[7]": {"system": "Rattus norvegicus", "assay": "Subacute toxicity in Sprague-Dawley rat assessed as effect on organ coefficients at 50 to 100 mg/kg, po administered once daily for 2 weeks", "format": "organism-based", "conditions": "in vivo, 336 h", "in_short": "(§3)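 SD rats dosed orally once daily for two weeks at 50 mg/kg and 100 mg/kg. Subacute toxicity was assessed over the dosing period from survival rate, behaviour, food intake and organ coefficients.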"}, "[8]": {"molecular_target": "Cytochrome P450 2C9 (Homo sapiens, UniProt P11712)", "sequence (P11712 whole entry)": "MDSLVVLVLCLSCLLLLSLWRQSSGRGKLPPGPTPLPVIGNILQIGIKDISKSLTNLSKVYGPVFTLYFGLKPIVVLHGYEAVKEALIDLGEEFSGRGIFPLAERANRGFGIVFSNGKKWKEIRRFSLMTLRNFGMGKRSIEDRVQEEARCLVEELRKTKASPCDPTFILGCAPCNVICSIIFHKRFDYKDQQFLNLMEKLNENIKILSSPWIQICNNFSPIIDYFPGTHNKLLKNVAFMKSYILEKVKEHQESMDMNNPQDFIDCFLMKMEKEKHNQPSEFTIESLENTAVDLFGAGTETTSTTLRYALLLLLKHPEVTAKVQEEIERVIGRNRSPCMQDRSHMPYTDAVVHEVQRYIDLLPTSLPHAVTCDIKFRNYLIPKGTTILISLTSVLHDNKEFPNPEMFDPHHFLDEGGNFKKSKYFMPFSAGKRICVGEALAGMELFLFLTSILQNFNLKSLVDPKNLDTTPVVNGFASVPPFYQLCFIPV", "assay": "Inhibition of CYP2C9 (unknown origin)", "format": "ADME"}, "[9]": {"assay": "Cmax in Sprague-Dawley rat at 10 mg/kg, po by LC-ESI-MS analysis", "format": "ADME, organism-based", "parameters": "dose 10 mg/kg, route oral", "conditions": "in vivo", "in_short": "as §1"}, "[10]": {"assay": "Volume of distribution at steady state in Sprague-Dawley rat at 1 mg/kg, iv by LC-ESI-MS analysis", "format": "ADME, organism-based", "conditions": "in vivo, read-out: Vdss", "in_short": "as §1"}, "[11]": {"molecular_target": "Free fatty acid receptor 1 (Homo sapiens, UniProt O14842)", "sequence (O14842 whole entry)": "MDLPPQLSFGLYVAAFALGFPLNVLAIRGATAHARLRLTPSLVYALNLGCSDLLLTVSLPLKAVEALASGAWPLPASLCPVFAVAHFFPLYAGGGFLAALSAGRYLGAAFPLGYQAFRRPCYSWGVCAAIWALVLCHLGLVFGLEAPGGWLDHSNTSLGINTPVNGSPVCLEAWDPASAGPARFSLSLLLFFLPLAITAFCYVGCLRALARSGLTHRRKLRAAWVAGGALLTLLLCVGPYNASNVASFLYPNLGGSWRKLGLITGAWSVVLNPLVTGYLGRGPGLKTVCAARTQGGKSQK", "assay": "Agonist activity at human GPR40 expressed in human HEK293 cells assessed as increase in intracellular calcium flux after 10 mins by fluorescence assay", "format": "functional, cell-based", "in_short": "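Human GPR40 activity read by calcium mobilization to give EC50. Mean ± SD, n = 3.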"}, "[12]": {"molecular_target": "T2, Cytochrome P450 2B6 (Homo sapiens, UniProt P20813)", "T2 sequence (P20813 whole entry)": "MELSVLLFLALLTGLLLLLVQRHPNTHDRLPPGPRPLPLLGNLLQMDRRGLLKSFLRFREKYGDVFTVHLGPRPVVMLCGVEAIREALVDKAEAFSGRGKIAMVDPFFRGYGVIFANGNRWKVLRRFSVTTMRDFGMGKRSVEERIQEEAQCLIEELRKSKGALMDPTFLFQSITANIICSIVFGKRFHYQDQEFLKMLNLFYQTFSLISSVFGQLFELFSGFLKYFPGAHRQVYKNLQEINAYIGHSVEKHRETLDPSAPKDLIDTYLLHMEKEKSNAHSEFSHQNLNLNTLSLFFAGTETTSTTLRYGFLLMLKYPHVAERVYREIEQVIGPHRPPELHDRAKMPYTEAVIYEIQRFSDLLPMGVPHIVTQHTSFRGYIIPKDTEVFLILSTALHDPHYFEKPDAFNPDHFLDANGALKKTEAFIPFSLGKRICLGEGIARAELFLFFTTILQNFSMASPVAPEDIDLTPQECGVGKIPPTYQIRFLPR", "assay": "Inhibition of CYP2B6 (unknown origin)", "format": "ADME"}, "[13]": {"system": "Rattus norvegicus", "assay": "Antidiabetic activity in Sprague-Dawley rat assessed as reduction in blood glucose AUC (0 to 60 mins) at 10 to 20 mg/kg, po administered 60 mins prior to glucose challenge by OGTT", "format": "functional, organism-based", "in_short": "as §2"}, "[14]": {"system": "Rattus norvegicus", "assay": "Subacute toxicity in Sprague-Dawley rat assessed as effect on survival rate at 50 to 100 mg/kg, po administered once daily for 2 weeks", "format": "organism-based", "conditions": "in vivo, 336 h", "in_short": "as §3"}, "[15]": {"molecular_target": "T3, Cytochrome P450 1A2 (Homo sapiens, UniProt P05177)", "T3 sequence (P05177 whole entry)": "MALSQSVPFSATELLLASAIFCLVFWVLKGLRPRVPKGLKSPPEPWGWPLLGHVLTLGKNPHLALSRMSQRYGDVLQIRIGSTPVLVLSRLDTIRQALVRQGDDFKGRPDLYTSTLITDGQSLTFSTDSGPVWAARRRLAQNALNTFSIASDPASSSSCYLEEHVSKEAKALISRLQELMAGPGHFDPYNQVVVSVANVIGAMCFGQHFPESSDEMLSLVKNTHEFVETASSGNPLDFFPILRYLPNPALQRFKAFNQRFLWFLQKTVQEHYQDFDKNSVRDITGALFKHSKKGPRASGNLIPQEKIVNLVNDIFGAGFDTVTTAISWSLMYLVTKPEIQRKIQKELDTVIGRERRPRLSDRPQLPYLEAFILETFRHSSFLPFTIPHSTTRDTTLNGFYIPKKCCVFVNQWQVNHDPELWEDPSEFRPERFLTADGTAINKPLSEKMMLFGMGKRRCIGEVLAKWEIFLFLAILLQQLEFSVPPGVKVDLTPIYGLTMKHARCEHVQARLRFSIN", "assay": "Inhibition of CYP1A2 (unknown origin)", "format": "ADME"}, "[16]": {"assay": "MRT in Sprague-Dawley rat at 1 mg/kg, iv by LC-ESI-MS analysis", "format": "ADME, organism-based", "conditions": "in vivo", "in_short": "as §1"}}, "note": "Active and inactive are the calls of the source. The rule behind the calls is not given here."}
{"smiles": "CC#C[C@@H](CC(=O)O)c1ccc(OC[C@H]2COc3ccc(Cl)cc3O2)cc1", "values": [{"measurement": "Cmax", "setting": "[1]", "result": 9310, "unit": "ng/mL"}, {"measurement": "IC50", "setting": "[2]", "result": "> 40", "unit": "µM"}, {"measurement": "Activity", "setting": "[3]", "result": "Active"}, {"measurement": "EC50", "setting": "[4]", "result": "> 100", "unit": "µM"}, {"measurement": "AUC(0-t)", "setting": "[5]", "result": 140, "unit": "µg·h/mL"}, {"measurement": "AUC(0-t)", "setting": "[6]", "result": 71.4, "unit": "µg·h/mL"}, {"measurement": "Activity", "setting": "[7]", "result": "Non-Toxic"}, {"measurement": "IC50", "setting": "[8]", "result": 60.5, "unit": "µM"}, {"measurement": "Cmax", "setting": "[9]", "result": 47800, "unit": "ng/mL"}, {"measurement": "Vd", "setting": "[10]", "result": 0.182, "unit": "L/kg"}, {"measurement": "EC50", "setting": "[11]", "result": 0.05, "unit": "µM"}, {"measurement": "IC50", "setting": "[12]", "result": 84.7, "unit": "µM"}, {"measurement": "Activity", "setting": "[13]", "result": "Active"}, {"measurement": "Activity", "setting": "[14]", "result": "Non-Toxic"}, {"measurement": "IC50", "setting": "[15]", "result": "> 100", "unit": "µM"}, {"measurement": "MRT", "setting": "[16]", "result": 17.9, "unit": "h"}]}
